From PubChem
A selection: hits, their analogues and other compounds. The true share with any hit is near 3%.
rRNA inh HTS – reduced GFP signal of wild-type E. coli, primary screen, bacterial rRNA inhibitor project, GFP/RFP fluorescence, OD600, single point | E. coli WT GFP vs humanized-ribosome RFP mutants, 24 h; active compounds read low; DMSO median 0, no signal -100 | GFP signal change (wild-type ribosome), % (no concentration beside the values) | actives 1.6% (n = 350,000);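 active = significant combined selectivity score with lowered wild-type GFP, culture density cut under 30%, mutant RFP and density less affected; inactive = any of these conditions unmet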
Cneo AK release – Cryptococcus neoformans cell lysis inducers, primary screen, AK release luminescence, single concentration; C. neoformans lysis, adenylate kinase release luminescence, 4 h; normalised: neutral wells 0, clomiphene wells 100; lysis activity, % at 15 µM; actives 0.2% (n = 360,000); AID 651654, 2012;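 active = mean lysis activity across replicates of at least 80%, whatever share of replicates individually reach that level; inactive = mean lysis activity below 80%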
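read-out = cell lysis signal | test system = log-phase Cryptococcus neoformans yeast cells | input = cells at 5 × 10^6 per mL | medium = fresh YPD growth medium | signal = luminescent adenylate kinase detection reagent | timing = 4 h at 37 °C static, read 1 h later | dosing = single dose | controls = Clomiphene as positive lysis control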
Statin myotox sup – suppressors of statin myotoxicity in C2C12 myotubes, primary screen, cell-based, single point, plate reader. C2C12 myotubes + simvastatin, ATP luminescence, 48 h; scaled: DMSO 0, geranylgeraniol control 100. rescue of ATP level, % at 7.49 µM. actives 0.78% (n = 330,000);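 active = mean ATP rescue above about 67%, or every replicate alone reaching that limit, limit read from the data, passing the limit was not always enough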;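 also: myotubes were challenged with 10 µM simvastatin during compound exposure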
SIRT5 block – SIRT5 desuccinylase inhibitors, primary screen, biochemical, fluorescence imaging, single point, set 5; NAD-dependent protein deacylase sirtuin-5, mitochondrial (Homo sapiens), Q9NXA8; Purified SirT5, succinyl-peptide AMC, trypsin-coupled fluorescence; inhibition, % at 15 µM; actives 1.1% (n = 330,000); in the data active = inhibition above about 15%
Target sequence (Q9NXA8 whole entry, looked up): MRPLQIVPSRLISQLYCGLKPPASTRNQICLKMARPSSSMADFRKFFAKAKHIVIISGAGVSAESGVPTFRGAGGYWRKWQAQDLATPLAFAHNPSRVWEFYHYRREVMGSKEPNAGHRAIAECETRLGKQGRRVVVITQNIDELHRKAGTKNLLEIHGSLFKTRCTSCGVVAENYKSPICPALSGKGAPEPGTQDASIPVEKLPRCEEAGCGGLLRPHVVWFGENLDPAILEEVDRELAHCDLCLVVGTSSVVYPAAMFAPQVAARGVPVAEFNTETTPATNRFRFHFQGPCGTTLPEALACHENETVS
S100A4 MyoIIA – inhibitors of S100A4-myosin IIA peptide binding, primary screen, biochemical, fluorescence polarization, TAMRA-MyoIIA peptide; Protein S100-A4 (Homo sapiens), P26447; inhibition, % at 10.7 µM; actives 0.14% (n = 360,000);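 active = mean inhibition of at least 70% across replicates, with every replicate also reaching that level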
Target sequence (P26447 whole entry, looked up): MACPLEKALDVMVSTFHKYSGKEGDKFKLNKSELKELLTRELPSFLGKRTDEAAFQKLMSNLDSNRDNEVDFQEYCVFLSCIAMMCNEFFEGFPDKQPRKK
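Material: human S100A4 monomer with TAMRA-labelled myosin IIA peptide; buffer or medium: HEPES pH 7.2 with CaCl2, KCl, NaCl, DTT, Triton; compound dosing: one concentration per compound; schedule: 5 min incubation before reading; benchmarks: neutral control DMSO, positive control TFP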
PGC1a acetyl inh – inhibitors of PGC1a acetylation signal, primary screen, cell-based, U2OS, AlphaScreen, inhibitor mode; AlphaScreen anti-acetyl-lysine; with virally co-expressed GCN5 acetyltransferase; inhibition, % at 15.6 µM; actives 0.17% (n = 350,000);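 active = every replicate shows inhibition of at least 40%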;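 also: 0% = neutral control wells and 100% = positive control wells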
The depositor's hits bear a star; i = inactive; u = inconclusive; x = no result given.

SMILES	rRNA inh HTS	Cneo AK release	Statin myotox sup	SIRT5 block	S100A4 MyoIIA	PGC1a acetyl inh
Cc1cn2c(N)c(C=C3C=C(Cl)C(=O)C(Cl)=C3)c(=O)nc2s1	18	x	x	20*	-7	x
C[C@@H]1CN([C@@H](C)CO)C(=O)c2cc(C#CC3(O)CCCC3)cnc2O[C@H]1CN(C)C(=O)CC1CC1	2	-3	4	-1	4	-7
O=C(C[C@H]1C=C[C@H](NC(=O)C2CCC2)[C@@H](CO)O1)NC1CCC1	2	91*	0	-7	8	-1
COc1ccc(-c2cnc3c(c2)C(=O)N([C@H](C)CO)C[C@H](C)[C@H](CN(C)Cc2ccc(C(=O)O)cc2)O3)cc1	-2	-5	20	-3	-19	5
CC(C)C(=O)Nc1nnc(NC(=S)Nc2ccccc2)s1	-34*	-5	23	4	-4	9
Cc1ccc(S(=O)(=O)Nc2ccc3c(c2)CC(=O)N([C@@H](C)CO)C[C@@H](C)[C@@H](CN(C)Cc2ccc(Cl)c(Cl)c2)O3)cc1	3	-7	77*	-1	-14	-3
CC(=O)Nc1ccc(S(=O)(=O)N2CCN(CC3CC4C=CC3C4)CC2)cc1 (centres undefined)	-22*	x	x	-2	1	8
COc1cc(/C=C2\C(=N)N3N=C(S(C)(=O)=O)SC3=NC2=O)ccc1OCCOc1ccccc1C	-25	-3	4	33*	-1	-1
O=C(N/N=C/c1ccc(O)cc1)c1cc(C23CC4CC(CC(C4)C2)C3)[nH]n1	-32*	x	x	-5	1	0
C[C@@H](NC(=O)C[C@H]1C[C@@H]2c3cc(NS(C)(=O)=O)ccc3O[C@@H]2[C@H](CO)O1)c1ccccc1	2	6	-5	-5	0	-1
CCOC(=O)c1ccc2c(c1)nc(-c1ccccn1)n2CC	-2	-26	-4	-1	1	x
O=C(Nc1ccccc1Cl)NC1(C(=O)N2CCCCC2)CCCCC1	x	-6	101*	x	x	50
O=C(CC1NCCNC1=O)OCc1ccccc1 (centres undefined)	x	-1	96*	x	x	7
Cc1c(Br)c([N+](=O)[O-])nn1CC(=O)NCc1ccccc1	9	-2	50	-2	7	-3
CC(C)NC(=O)N(C)C[C@H]1Oc2c(NS(=O)(=O)c3ccc(Cl)cc3)cccc2C(=O)N([C@@H](C)CO)C[C@@H]1C	-3	105*	-16	4	10	-7
CC(C)C#Cc1ccc2c(c1)O[C@@H](CN(C)C(=O)Cc1ccccn1)[C@@H](C)CN([C@H](C)CO)S2(=O)=O	2	-1	11	4	5	5
Cc1nc2ccccn2c1-c1csc(NCc2ccco2)n1	x	0	94*	x	x	-4
CCOC(=O)c1ccc2c(c1)nc(COc1ccc(OC)cc1)n2CC	x	-1	107*	x	x	-38
CNC(=O)C[C@@H]1CC[C@@H]2[C@H](COc3ccc(NC(=O)C4CC4)cc3C(=O)N2C)O1	2	-4	1	x	x	-1
CCC(=O)N[C@H]1CC[C@@H](CCn2cc(CN(C)C)nn2)O[C@H]1CO	2	2	6	-7	3	5
C[C@@H]1CN([C@@H](C)CO)S(=O)(=O)c2ccc(/C=C/c3ccccc3)cc2O[C@@H]1CN(C)C(=O)c1ccc2c(c1)OCO2	-6	13	17	24*	1	-9
COc1ccc(S(=O)(=O)Nc2ccc3c(c2)C(=O)N([C@@H](C)CO)C[C@H](C)[C@@H](CN(C)S(=O)(=O)c2ccc(OC)cc2)OCCCC[C@@H](C)O3)cc1	-1	-7	x	x	x	1
O=C1/C(=C\c2cccc(O)c2O)SC(=S)N1Cc1ccccc1	1	3	u	2	2	x
CCCc1cc(=O)[nH]c(Nc2ccc3c(c2)OCCO3)n1	-16*	1	7	1	3	10
COc1ccc(-c2csc(NC(=O)c3ccccc3OC)c2C(=O)O)cc1OC	2	1	4	-4	-5	9
SMILES	rRNA inh HTS	Cneo AK release	Statin myotox sup	SIRT5 block	S100A4 MyoIIA	PGC1a acetyl inh
O=S(=O)(NCc1csc(-c2cccs2)n1)c1ccc(Cl)cc1	-36	1	24	x	-12	18
COc1ccccc1CN1CCNC(=O)C1CC(=O)NCCCN1CCOCC1 (centres undefined)	5	0	-3	0	131*	-6
COCC(C)n1c(SCc2cc(=O)n3cc(C)ccc3n2)nc2ccccc2c1=O (centres undefined)	-27*	-1	3	-1	2	4
CC(C)C#Cc1ccc2c(c1)O[C@H](CN(C)Cc1ccncc1)[C@H](C)CN([C@@H](C)CO)S2(=O)=O	-4	-1	-35	x	x	-10
C[C@@H]1CN([C@H](C)CO)C(=O)c2cc(NS(C)(=O)=O)ccc2O[C@H]1CN(C)S(=O)(=O)c1ccccc1	1	x	x	x	x	2
C[C@H]1CN([C@@H](C)CO)C(=O)c2cc(-c3cccnc3)cnc2O[C@@H]1CN(C)Cc1ccc(-c2ccccc2)cc1	-5	-13	-26	4	6	-1
COCCN(C(=O)COC(=O)c1cc2c(s1)CCC2)c1c(N)n(Cc2ccccc2)c(=O)[nH]c1=O	-6	6	4	15*	-9	-5
COC(=O)c1cccc(NC(=S)Nc2ccc(Cl)c(Cl)c2)c1	-48*	-4	x	1	-1	4
Cc1c(NS(=O)(=O)c2cccc(C(=O)Nc3ccccc3)c2)c(=O)n(-c2ccccc2)n1C	-1	1	5	1	2	x
CC=Cc1ccc2n(c1=O)C[C@H]1[C@H](CO)[C@@H](C(=O)NC3Cc4ccccc4C3)[C@@H]2N1C(C)=O (mixture of isomers)	0	-2	11	-5	3	x
